Results published in ChEMBL document CHEMBL1275311, “Synthesis and vasodilation activity of some novel bis(3-pyridinecarbonitrile) derivatives” (Eur J Med Chem, 2010).

test system: Thoracic aorta; test: Vasodilatory activity in Wistar rat thoracic aorta assessed as reduction of norepinephrine hydrochloride-induced vasoconstriction; format: functional, tissue-based
How it was run: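 Isolated rat aorta preparation with contractile response recorded. Compounds were dissolved in DMSO, with vehicle-only controls run at the same DMSO concentrations. Relaxation was plotted against compound concentration (mM) to give concentration–response curves, and IC50 was calculated by the best-fit line technique.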

Point of comparison: `CCOc1nc(-c2ccc(Cl)cc2)cc(-c2ccccc2OCCOc2ccccc2-c2cc(-c3ccc(Cl)cc3)nc(OCC)c2C#N)c1C#N`, IC50 622 µM. Against it:
- COc1nc(-c2ccccc2)cc(-c2ccccc2OCCOc2ccccc2-c2cc(-c3ccccc3)nc(OC)c2C#N)c1C#N — 1.7-fold higher, 1050 µM
- CCOc1nc(-c2ccccc2)cc(-c2ccccc2OCCOc2ccccc2-c2cc(-c3ccccc3)nc(OCC)c2C#N)c1C#N — within 1.5-fold, 862 µM
- COc1nc(-c2ccc(Cl)cc2)cc(-c2ccccc2OCCOc2ccccc2-c2cc(-c3ccc(Cl)cc3)nc(OC)c2C#N)c1C#N — within 1.5-fold, 665 µM
- COc1nc(-c2ccc(F)cc2)cc(-c2ccccc2OCCOc2ccccc2-c2cc(-c3ccc(F)cc3)nc(OC)c2C#N)c1C#N — within 1.5-fold, 517 µM
- CCOc1nc(-c2ccc(F)cc2)cc(-c2ccccc2OCCOc2ccccc2-c2cc(-c3ccc(F)cc3)nc(OCC)c2C#N)c1C#N — within 1.5-fold, 470 µM
- COc1nc(-c2ccc(C)cc2)cc(-c2ccccc2OCCOc2ccccc2-c2cc(-c3ccc(C)cc3)nc(OC)c2C#N)c1C#N — within 1.5-fold, 795 µM
- COc1ccc(-c2cc(-c3ccccc3OCCOc3ccccc3-c3cc(-c4ccc(OC)cc4)nc(OC)c3C#N)c(C#N)c(OC)n2)cc1 — within 1.5-fold, 890 µM
- CCOc1nc(-c2ccc(OC)cc2)cc(-c2ccccc2OCCOc2ccccc2-c2cc(-c3ccc(OC)cc3)nc(OCC)c2C#N)c1C#N — within 1.5-fold, 696 µM
- CCOc1nc(-c2ccc(O)cc2)cc(-c2ccccc2OCCOc2ccccc2-c2cc(-c3ccc(O)cc3)nc(OCC)c2C#N)c1C#N — 1.6-fold higher, 970 µM
- COc1nc(-c2cccs2)cc(-c2ccccc2OCCOc2ccccc2-c2cc(-c3cccs3)nc(OC)c2C#N)c1C#N — 2-fold higher, 1270 µM
- CCOc1nc(-c2cccs2)cc(-c2ccccc2OCCOc2ccccc2-c2cc(-c3cccs3)nc(OCC)c2C#N)c1C#N — within 1.5-fold, 865 µM
